Test results: paper PMC6497404 (Vaccine, 2019)

Legend:
BALB/c mice = experiment: Serum antibody ELISA after immunization with antigen-pulsed dendritic cells; format: in vivo, mouse; conditions: after first booster; mimotope-pulsed DCs i.p.; sera diluted 1:200
How it was run: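 Female BALB/c mice, 5–7 weeks old. Bone-marrow DCs pulsed with peptide antigen (1 μM) on day 6, matured with PGE₂ (10⁻⁷M) plus LPS (2 μg/ml) for 24h from day 7, washed on day 9. 5 × 10⁵ DCs in DPBS given i.p., with i.p. boosts of fresh pulsed DCs without adjuvant at days 14 and 28. Controls received DCs or DPBS. Sera diluted 1:200 and tested by ELISA.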

[1] = tested on: C. albicans SC5314 (disseminated candidiasis in BALB/c mice); experiment: Active vaccination; format: in vivo, Candida albicans; conditions: mimotope-pulsed DCs; lethal i.v. challenge; extended observation

Row | Sequence | Antibody ELISA titers in immune sera against the mimotope (BALB/c mice) | Protection against disseminated candidiasis (mimotope vaccination) [1]
1 | HYKTYGGYW [PS31] | highest | 
2 | SWYEGLRLI [PS55] |  | neither of the two other mimotopes PS55 or PS76 induced protection
3 | SYLTTGGFW [PS28] | highest | 
4 | WVPPGSWYL [PS2] | highest | 
5 | YRQFVTGFW [PS76] |  | neither of the two other mimotopes PS55 or PS76 induced protection
